What was measured:
Format in all cases: functional, Mus musculus
L1210 [1] = test: Antitumor activity was determined against the ip implanted L1210 leukemia in mice by percent increase in life span at 40 mg/kg (treatment of 1-5qd schedule) dosage; conditions: route intraperitoneal
Method in brief: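 DBA/2J mice in groups of 6 (wt 23-28 g) were inoculated ip with 1×10^6 L1210 cells on day 0. Dosing was ip from 24 h, in 0.9% NaCl with 0.5% Tween-80 (conjugates sonicated), across a range of doses. Mice were observed daily until death or 45 days. Median T/C was computed from survivors per NCI protocols, and ILS = (T/C − 1)×100.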

L1210 [2] = test: Antitumor activity was determined against the ip implanted L1210 leukemia in mice by range in survival days at 40 mg/kg (treatment of 1-5qd schedule) dosage; 24->45; conditions: route intraperitoneal
Method in brief: (§1)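 DBA/2J mice, 23-28 g, in groups of 6, were inoculated ip with 1×10^6 L1210 cells on day 0. Dosing was ip starting 24 h later on the stated daily schedules. Conjugates were given as sonicated solutions and reference prodrugs as suspensions in 0.9% NaCl with 0.5% Tween-80. Mice were observed daily until death or 45 days. Median survival T/C was calculated from survivors per NCI protocols.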

L1210 [3] = test: Antitumor activity was determined against the ic implanted L1210 lymphoid leukemia in mice by change in […] at 133 mg/kg (1,5,9qd treatment schedule) dosage
Method in brief: (§2)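 DBA/2J mice, 6 per group (wt 26-32 g), inoculated ic with 1×10^5 L1210 cells on day 0. Dosing ip began 24 h after inoculation, with a sonicated solution or suspension in 0.9% NaCl containing 0.5% Tween-80, given over a range of doses. Animals were followed daily until death. Body weight change, median survival T/C, and %ILS = (T/C − 1) × 100 were computed from survivors per NCI protocols.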

P388 [4] = test: Antitumor activity was determined against the ip implanted P388 leukemia in mice by percent median survival rate (treated/control) at 500 mg/kg (1 qd treatment schedule) dosage; >45.0/11.0; conditions: route intraperitoneal
L1210 [5] = test: Antitumor activity was determined against the ic implanted L1210 lymphoid leukemia in mice by percent increase in life span at 300 mg/kg (1 qd treatment schedule) dosage
Method in brief: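 DBA/2J mice, groups of 6 (26-32 g), got 1 × 10^5 L1210 cells ic on day 0. Dosing was ip starting 24 h later, as a sonicated solution or suspension in 0.9% NaCl with 0.5% Tween-80, over a wide dose range. Mice were followed daily until death. Median survival T/C was taken from survivors per NCI protocols, and ILS = (T/C − 1) × 100. Active range means doses giving ILS ≥25%; optimal dose means greatest ILS.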

L1210 [6] = test: Antitumor activity was determined against the ic implanted L1210 lymphoid leukemia in mice by change in […] at 100 mg/kg (treatment of 1-9qd schedule) dosage; method in brief: as §2
P388 [7] = test: Antitumor activity was determined against the ip implanted P388 leukemia in mice by change in […] at 200 mg/kg (treatment of 1-5qd schedule) dosage; conditions: route intraperitoneal
Method in brief: (§3)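 P388 leukemia, 1×10^6 cells implanted ip on day 0 into DBA/2J mice, groups of 6 (wt 23-33 g). Dosing ip started 24 h post-inoculation, vehicle 0.9% NaCl containing 0.5% Tween-80. Animals were observed daily until death or 45 days. Outputs were weight change, median survival T/C from survivors per NCI protocols, and %ILS = (T/C − 1) × 100.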

P388 [8] = test: Antitumor activity was determined against the ip implanted P388 leukemia in mice by percent median survival rate (treated/control) at 200 mg/kg (treatment of 1-5qd schedule) dosage; 23.0/11.0; conditions: route intraperitoneal
P388 [9] = test: Antitumor activity against ip implanted P388 leukemia in mice expressed as active dose range (1-5qd treatment schedule) required to produce increase in life span by >25% was determined; Range is 20-200
Method in brief: (§4)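 P388 leukemia: 1 × 10^6 cells were given ip on day 0 to DBA/2J mice, groups of 6 (23-33 g). Treatment was ip from 24 h after inoculation, vehicle 0.9% NaCl with 0.5% Tween-80. Mice were observed daily until death or 45 days. Median survival T/C was calculated from survivors per NCI protocols, and ILS = (T/C − 1) × 100. Active range means doses giving ILS ≥25%; optimal dose means greatest ILS.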

P388 [10] = test: Antitumor activity was determined against the ip implanted P388 leukemia in mice by change in […] at 133 mg/kg (treatment of 1qd schedule) dosage; conditions: dose 300 mg/kg; route intraperitoneal; in the assay text read “300 mg/kg” for “133 mg/kg”; method in brief: as §3
L1210 [11] = test: Antitumor activity was determined against the ip implanted L1210 leukemia in mice by percent median survival rate (treated/control) at 80 mg/kg (treatment of 1-5qd schedule) dosage; 25.5/7.0; conditions: route intraperitoneal; method in brief: as §1
P388 [12] = test: Antitumor activity was determined against the ip implanted P388 leukemia in mice by 45-day survivors in mice at 60 mg/kg (treatment of 1-5qd schedule) dosage; conditions: route intraperitoneal
Method in brief: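 DBA/2J mice, 23-33 g, in groups of 6, were inoculated ip with 1×10^6 P388 cells on day 0. Dosing was ip from 24 h on the stated schedules, in 0.9% NaCl with 0.5% Tween-80 (sonicated solution or suspension). Survival was followed daily until death or 45 days. Median T/C was calculated from survivors per NCI protocols, with ILS = (T/C − 1) × 100.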

L1210 [13] = test: Antitumor activity against ip implanted L1210 leukemia in mice expressed as active dose range (1-5qd treatment schedule) required to produce increase in life span by >25% was determined; Range is 40-80
Method in brief: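 DBA/2J mice, groups of 6 (23-28 g), were inoculated ip with 1 × 10^6 L1210 cells on day 0. Dosing was ip from 24 h, in 0.9% NaCl with 0.5% Tween-80 (sonicated solution or suspension). Mice were observed daily until death or day 45. Median survival T/C followed NCI protocols, and ILS = (T/C − 1) × 100. Active range means doses giving ILS ≥25%; optimal dose means greatest ILS.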

L1210 [14] = test: Antitumor activity was determined against the ic implanted L1210 lymphoid leukemia in mice by range in survival days at 100 mg/kg (treatment of 1-5qd schedule) dosage; Range is 21-24
P388 [15] = test: Antitumor activity was determined against the ip implanted P388 leukemia in mice by change in […] at 60 mg/kg (treatment of 1-5qd schedule) dosage; conditions: route intraperitoneal; method in brief: as §3
P388 [16] = test: Antitumor activity against ip implanted P388 leukemia in mice expressed as active dose range (1-5qd treatment schedule) required to produce increase in life span by >25% was determined; Range is 40-60; method in brief: as §4
P388 [17] = test: Antitumor activity was determined against the ip implanted P388 leukemia in mice by range in survival days at 500 mg/kg (treatment of 1qd schedule) dosage; Range is 23->45; conditions: route intraperitoneal
L1210 [18] = test: Antitumor activity was determined against the ip implanted L1210 leukemia in mice by range in survival days at 100 mg/kg (treatment of 1-5qd schedule) dosage; 18-32; conditions: route intraperitoneal; method in brief: as §1

Compound `CCCCCCCCCCCCCCCC(=O)OC[C@H](COP(=O)(O)OP(=O)(O)OC[C@H]1O[C@@H](n2ccc(N)nc2=O)[C@@H](O)[C@@H]1O)OC(=O)CCCCCCCCCCCCCCC` has an ILS (L1210 [1]) of 275, a Range (L1210 [2]) of 24 and a Weight change (L1210 [3]) of -1.11 g mouse-1. The T/C (P388 [4]) was greater than 45% and the ILS (L1210 [5]) was 200.
`Nc1ccn([C@@H]2O[C@H](CO)[C@@H](O)[C@@H]2O)c(=O)n1` [CYTARABINE] showed a Weight change (L1210 [6]) of -5.8, a Weight change (P388 [7]) of -3.62 g mouse-1 and a T/C (P388 [8]) of 23%. It also gave an Active dose range (P388 [9]) of 20 mg/kg/day.
In the case of `CCCCCCCCCCCCCCCCOCC(COP(=O)(O)OP(=O)(O)OC[C@H]1O[C@@H](n2ccc(N)nc2=O)[C@@H](O)[C@@H]1O)OC(=O)CCCCCCCCCCCCCCC` (mixture of isomers), the Weight change (P388 [10]) was -1.51 g mouse-1, the T/C (L1210 [11]) was 25.5% and the Survivors (P388 [12]) was 6. For the same compound, the Active dose range (L1210 [13]) was 40 mg/kg/day, the Range (L1210 [14]) was 21 and the Weight change (P388 [15]) was -3.3 g mouse-1. For the same compound, the Active dose range (P388 [16]) was 40 mg/kg/day.
`CCCCCCCCCCCCCCCCCCOCC(COP(=O)(O)OP(=O)(O)OC[C@H]1O[C@@H](n2ccc(N)nc2=O)[C@@H](O)[C@@H]1O)OC(=O)CCCCCCCCCCCCCCC` (mixture of isomers) showed a Range (P388 [17]) of 23 and a Range (L1210 [18]) of 18.

Reference: ChEMBL document CHEMBL1123247, “Nucleoside conjugates. 7. Synthesis and antitumor activity of 1-beta-D-arabinofuranosylcytosine conjugates of ether lipids” (J Med Chem, 1986)
